Here are results for twelve compounds from ChEMBL document CHEMBL1130024, “Synthesis and structure-activity relationships of 17beta-substituted 14beta-hydroxysteroid 3-(alpha-L-rhamnopyranoside)s: steroids that bind to the digitalis receptor” (J Med Chem, 1997).

Test system in one assay: not listed separately; call rule not given here
In words: Concentration that inhibits binding of [3H]ouabain against Digitalis receptor in dog heart microsomes; Not active at a concentration > 100 uM. The arrangement: species or system Canis lupus familiaris, Microsome.
Turning to `C[C@@H]1O[C@@H](O[C@H]2CC[C@@]3(C)[C@H](CC[C@@H]4[C@@H]3CC[C@]3(C)[C@@H]5CC[C@]43OC(=O)C5)C2)[C@H](O)[C@H](O)[C@H]1O`, the 50% inhibitory concentration (IC50) – broadly, the concentration at which inhibition is half-maximal – was “Not Active”.

Another assay addresses Sodium/potassium-transporting ATPase subunit alpha-1 (Canis lupus familiaris, UniProt P50997). Put plainly: Inhibition of [3H]ouabain binding to Digitalis receptor in dog heart microsomes. In short, it runs like this:
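Radioligand competition assay in dog heart muscle microsomes (membrane preparation), measuring [³H]ouabain binding with the test steroids present. Steroids were added in ethanol.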
The compound `C[C@@H]1O[C@@H](O[C@H]2CC[C@@]3(C)[C@H](CC[C@@H]4[C@@H]3CC[C@]3(C)[C@@H](C(O)CN)CC[C@]43O)C2)[C@H](O)[C@H](O)[C@H]1O` (some centres not stated) gave a half-inhibitory concentration (IC50) of 3220 nM.

`C[C@@H]1O[C@@H](O[C@H]2CC[C@@]3(C)[C@H](CC[C@@H]4[C@@H]3CC[C@]3(C)[C@@H](/C=C/C(=O)O)CC[C@]43O)C2)[C@H](O)[C@H](O)[C@H]1O` had an IC50 of 13 nM. Same read-out and setting: the same measure for `C[C@@H]1O[C@@H](O[C@H]2CC[C@@]3(C)[C@H](CC[C@@H]4[C@@H]3CC[C@]3(C)[C@@H]5CC[C@]43OC5)C2)[C@H](O)[C@H](O)[C@H]1O`: 2200 nM. In turn, `C[C@@H]1O[C@@H](O[C@H]2CC[C@@]3(C)[C@H](CC[C@@H]4[C@@H]3CC[C@]3(C)[C@@H](CCO)CC[C@]43O)C2)[C@H](O)[C@H](O)[C@H]1O` gave a concentration for half-maximal inhibition (IC50) of 660 nM.

In turn, `CC1OC(O[C@H]2CC[C@@]3(C)[C@H](CC[C@@H]4[C@@H]3CC[C@]3(C)[C@@H](CCN)CC[C@]43O)C2)C(O)C(O)C1O` (some centres not stated) had an IC50 of 1890 nM. `COC(C[N+](=O)[O-])[C@H]1CC[C@]2(O)[C@@H]3CC[C@@H]4C[C@@H](O[C@@H]5O[C@@H](C)[C@H](O)[C@@H](O)[C@H]5O)CC[C@]4(C)[C@H]3CC[C@]12C` (some centres not stated) gave a 50% inhibitory concentration (IC50) of 30 nM. Still for that read-out and setting: next, `C[C@H]1O[C@@H](O[C@H]2[C@@H](O)C[C@H](O[C@H]3[C@@H](O)C[C@H](O[C@H]4CC[C@@]5(C)[C@H](CC[C@@H]6[C@@H]5CC[C@]5(C)[C@@H](C7=CC(=O)OC7)CC[C@]65O)C4)O[C@@H]3C)O[C@@H]2C)C[C@H](O)[C@@H]1O` [DIGITOXIN]: 8 nM; `C[C@@H]1O[C@@H](O[C@H]2CC[C@@]3(C)[C@H](CC[C@@H]4[C@@H]3CC[C@]3(C)[C@@H](CC[N+](=O)[O-])CC[C@]43O)C2)[C@H](O)[C@H](O)[C@H]1O`: 45.5 nM. Compound `C[C@@H]1O[C@@H](O[C@H]2CC[C@@]3(C)[C@H](CC[C@@H]4[C@@H]3CC[C@]3(C)[C@H](C(O)C[N+](=O)[O-])CC[C@]43O)C2)[C@H](O)[C@H](O)[C@H]1O` (some centres not stated) registered a half-inhibitory concentration (IC50) of 4730 nM. Compared with the last compound, the IC50 is about 100-fold higher.

On to `C[C@@H]1O[C@@H](O[C@H]2CC[C@@]3(C)[C@H](CC[C@@H]4[C@@H]3CC[C@]3(C)[C@@H](/C=C/[N+](=O)[O-])CC[C@]43O)C2)[C@H](O)[C@H](O)[C@H]1O`, for which the IC50 is 8.3 nM.

`C[C@@H]1O[C@@H](O[C@H]2CC[C@@]3(C)[C@H](CC[C@@H]4[C@@H]3CC[C@]3(C)[C@@H](CCC(=O)O)CC[C@]43O)C2)[C@H](O)[C@H](O)[C@H]1O` gave an IC50 of 230 nM.
